Data set [1] in a line: melting temperature; fluorescence melt of hairpins on a sequencing array, two-state fit, raised by 9.35 °C to match UV melts. Conditions: sodium 0.088 M. In a few lines: (§1)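 Two-state fits, bootstrapped, provided melting temperature and folding enthalpy from Cy3 fluorescence normalised to pre-quench Cy3 and to control constructs. Library hairpins with annealed Cy3 and quencher oligos were imaged on a sequenced MiSeq flow cell in 50 mM Na-HEPES pH 8.0, 25 mM NaCl, at 2.5 °C intervals up to 60 °C. Four replicates were combined with inverse-variance weighting. A 9.35 °C upward shift was applied to fitted temperatures to match UV melts.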

A short description of data set [2]: folding enthalpy; higher = less favourable; fluorescence melt of hairpins on a sequencing array, two-state fit. Conditions: sodium 0.088 M. In outline: as §1

Regarding GCGTCAACGAAAGTTCGC (((..(((....)))))), the Tm in data set [1] stood at 45 °C. For the same sequence, in data set [2], the folding enthalpy was -27.6 kcal/mol.
For GCGTCAAGACGC ((((....)))) the same measures were 55.1 °C and -29.9 kcal/mol.
GCGTCACCACGC ((((....)))): the Tm in data set [1] was 53 °C. In data set [2], the folding enthalpy was -22.7 kcal/mol.
The corresponding values for GCGTCACGAAAGTGCGC (((.(((....)))))) are 66.9 °C and -31.1 kcal/mol.
The corresponding values for GCGTCAGGAAACTGGCGC (((.(((....))).))) are 63 °C and -43.8 kcal/mol.
For GCGTCATCGAAAGATCGC (((..(((....)))))) the same measures were 44 °C and -24.4 kcal/mol.
In the case of GCGTCCAAACGC ((((....)))), the Tm in data set [1] was 51.4 °C. In addition, in data set [2], the folding enthalpy was -18.8 kcal/mol.
The corresponding values for GCGTCCAGACGC ((((....)))) are 56.6 °C and -28.7 kcal/mol.
For GCGTCCATACGC ((((....)))) the same measures were 52.7 °C and -23.3 kcal/mol.
For GCGTCCCACGC ((((...)))) the same measures were 56.3 °C and -25.9 kcal/mol.
For GCGTCCCTACGC ((((....)))), the Tm in data set [1] is 53.7 °C. For the same sequence, the folding enthalpy in data set [2] was -23.2 kcal/mol.
For GCGTCCGAAAGGAACGC ((((((....))).))) the same measures were 64.9 °C and -35.7 kcal/mol.
The corresponding values for GCGTCCGAAAGGAGCGC ((((((....))).))) are 66.8 °C and -22.9 kcal/mol.
The corresponding values for GCGTCCGAAAGGATTCGC ((((((....)))..))) are 47.1 °C and -26.9 kcal/mol.
Regarding GCGTCCTTACGC ((((....)))), the Tm in data set [1] is 53.6 °C. Besides, the folding enthalpy in data set [2] was -23.6 kcal/mol.
Consider GCGTCGACACGC ((((....)))), for which, in data set [1], the Tm is 51.7 °C. For the same sequence, the folding enthalpy in data set [2] was -21.5 kcal/mol.
Turning to GCGTCGACGAAAGTCCGC (((..(((....)))))), the Tm in data set [1] is 49.7 °C. In addition, the folding enthalpy in data set [2] was -22.2 kcal/mol.
The corresponding values for GCGTCGAGACGC ((((....)))) are 61 °C and -25.2 kcal/mol.
Consider GCGTCGATACGC ((((....)))), for which the Tm in data set [1] was 52.2 °C. In addition, the folding enthalpy in data set [2] was -19.2 kcal/mol.
For GCGTCGCAACGC ((((....)))) the same measures were 56.2 °C and -20 kcal/mol.
For GCGTCGCACGC ((((...)))) the same measures were 64.5 °C and -17.5 kcal/mol.
The corresponding values for GCGTCGCGAAAGCCAGGC ((.(.((....)).).)) are 33.8 °C and -10.6 kcal/mol.
Turning to GCGTCGCGAAAGCGGAGC ((..(((....)))..)), the Tm in data set [1] is 67.5 °C. In addition, the folding enthalpy in data set [2] is -27.6 kcal/mol.
For GCGTCGCGAAAGCTGCGC (((..((....))..))) the same measures were 61.7 °C and -22.5 kcal/mol.
The corresponding values for GCGTCGGGAAACCAACGC ((((.((....)).)))) are 51.5 °C and -41.5 kcal/mol.
The corresponding values for GCGTCGTAACGC ((((....)))) are 55.3 °C and -21.4 kcal/mol.
On to GCGTCGTTACGC ((((....)))), for which the Tm in data set [1] came to 52.6 °C. The folding enthalpy in data set [2] was -21.8 kcal/mol.
Regarding GCGTCTCAACGC ((((....)))), the Tm in data set [1] is 56.6 °C. For the same sequence, the folding enthalpy in data set [2] is -20.3 kcal/mol.
For GCGTCTGGAAACGGACGC (((((.(....).))))) the same measures were 64.3 °C and -48.5 kcal/mol.
In the case of GCGTCTTAACGC ((((....)))), the Tm in data set [1] came out at 57.5 °C. Moreover, the folding enthalpy in data set [2] was -26.4 kcal/mol.
GCGTGAATACGC ((((....)))): the Tm in data set [1] was 61.2 °C. The folding enthalpy in data set [2] was -31.3 kcal/mol.
GCGTGACGACGC ((((....)))): in data set [1], the Tm amounted to 56.8 °C. In addition, in data set [2], the folding enthalpy is -27.2 kcal/mol.
GCGTGATACGC ((((...)))): the Tm in data set [1] was 55.4 °C. Also, in data set [2], the folding enthalpy was -22.2 kcal/mol.
For GCGTGCACACGC ((((....)))) the same measures were 68 °C and -25.7 kcal/mol.
The corresponding values for GCGTGCCTACGC ((((....)))) are 57 °C and -27.6 kcal/mol.
For GCGTGCGAAAGCAACCGC ((((((....)))..))) the same measures were 53.7 °C and -18.6 kcal/mol.
For GCGTGCGAAAGCAATCGC ((((((....)))..))), the Tm in data set [1] is 52.7 °C. In addition, the folding enthalpy in data set [2] was -22.6 kcal/mol.
For GCGTGCGAAAGCAGCCGC ((((((....)))..))) the same measures were 55.2 °C and -19 kcal/mol.
For GCGTGCGAAAGCATACGC ((((((....)))..))) the same measures were 63.9 °C and -28.9 kcal/mol.
